Screening results as filed in PubChem BioAssay.
Rows were chosen to be rich in hits. Some 2.4% of all compounds tested hit in one or more screens of this group.
MIN6 prolif = MIN6 beta-cell proliferation induction. MIN6 cells proliferation, ATPlite luminescence, 48 h; cells starved in 0.2% serum; 100% = growth in 10% serum. proliferation, % at 10 µM. 330,000 compounds, 0.29% hits;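 active = compounds whose signal lies at least 3.5 SD above the mean of all wells on their plate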;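 note: 0% = DMSO-treated cells in low-serum medium and 100% = 10% serum control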
SR-BI HDL uptake = inhibitors of mouse SR-BI mediated HDL lipid uptake; Q61009; ldlA[mSR-BI] CHO cells, DiI-HDL uptake fluorescence, 3 h; inhibition, % at 12.5 µM; 320,000 compounds, 0.96% hits; AID 488896;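 active = mean replicate inhibition of at least 70% and a set share of replicates each scoring 70 or more; inconclusive = meets just one of the two criteria; inactive = fails both criteria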;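 note: 0% = median of neutral control wells and 100% = median of positive control wells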
Target sequence (Q61009 whole entry, looked up): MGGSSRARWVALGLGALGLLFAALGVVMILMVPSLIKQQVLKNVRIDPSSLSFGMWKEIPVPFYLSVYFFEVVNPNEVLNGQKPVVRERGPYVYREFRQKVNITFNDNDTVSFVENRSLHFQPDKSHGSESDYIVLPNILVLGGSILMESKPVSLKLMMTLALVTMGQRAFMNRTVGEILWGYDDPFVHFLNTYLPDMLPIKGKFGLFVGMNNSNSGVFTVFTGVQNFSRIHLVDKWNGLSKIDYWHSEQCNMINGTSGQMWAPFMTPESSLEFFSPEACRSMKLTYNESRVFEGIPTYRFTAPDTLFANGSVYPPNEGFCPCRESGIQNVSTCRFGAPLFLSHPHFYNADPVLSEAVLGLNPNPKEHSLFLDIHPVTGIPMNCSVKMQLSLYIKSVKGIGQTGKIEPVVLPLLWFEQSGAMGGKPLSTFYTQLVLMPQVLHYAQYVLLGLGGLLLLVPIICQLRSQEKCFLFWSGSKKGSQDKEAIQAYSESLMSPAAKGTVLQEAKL
m5-HT2A agonist = agonists of mouse serotonin 5-HT2A receptor (HTR2A). CHO-K1 mHTR2A beta-arrestin complementation, luminescence; percent of 30 µM serotonin response. AID 624169. activation, % at 7.6 µM. 360,000 compounds, 0.66% hits. P35363;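 active = activation above a run cutoff, the mean activation of all tested compounds plus 3 SD, cut at about 14% in these data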;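 note: 0% = plate median of compound wells and 100% = 30 µM serotonin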
Calb FLC = C. albicans growth modulation with fluconazole; C. albicans CaCi-2 + fluconazole, Alamar Blue growth, 48 h; growth inhibition, % (test concentration not listed); 300,000 compounds, 0.57% hits;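 active = growth inhibition above about 58% in most replicates, limit read from the data, passing the limit was not always enough; inconclusive = exactly half the replicates above a set limit; inactive = most replicates below a set limit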;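 note: all wells also contain fluconazole at 8 µg/ml as a sub-toxic cotreatment; 0% = median of DMSO wells and 100% = median of geldanamycin control wells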
SR-BI DiI-HDL act = activators of SR-BI mediated HDL lipid uptake; CHO ldlA[mSR-BI] cells, DiI-HDL uptake fluorescence, 3 h; 100 = double the neutral-control signal; activation, % at 12.5 µM; 320,000 compounds, 0.096% hits; AID 504775;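 active = mean replicate activation of at least 60% and every replicate at or above 60%; inconclusive = mean or all-replicate condition met, but not both; inactive = mean below 60% and not all replicates reaching 60%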;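 note: 0% = median plate neutral-control signal and 100% = twice that signal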
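Assay system: LDL receptor-deficient CHO ldlA cells overexpressing murine SR-BI / Medium: BSA-supplemented, HEPES-buffered Ham's F12, pH 7.4 / Probe or stimulus: DiI-labelled HDL at 10 µg/mL final / Timing: compound with DiI-HDL co-incubation, 3 h at 37 °C / Technique: bottom-read cell fluorescence after medium removal, ex 550/em 595 nm / Measure: HDL uptake via cellular fluorescence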
Insulin prom up = MIN6 insulin promoter up-regulation; MIN6 insulin promoter-GFP reporter, high-content imaging; stronger effect = higher value; z-score at 5 µM; 190,000 compounds, 0.3% hits; AID 1625;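 active = z-score above 3 at 5 µM with at least 500 cells counted in the well; inconclusive = wells under 500 cells, flagged as cytotoxic or low count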
Active calls of the source: *; ? = inconclusive; / = no result shown.

SMILES	MIN6 prolif	SR-BI HDL uptake	m5-HT2A agonist	Calb FLC	SR-BI DiI-HDL act	Insulin prom up
CN(C(=O)COC(=O)c1ccc(S(=O)(=O)N2CCOCC2)cc1)c1ccccc1	1	-70	-3	/	70*	/
CC1(CCc2ccccc2)NC(=O)N(CC(=O)Nc2ccc3c(c2)OCCO3)C1=O (stereo not given)	-1	1	-5	110*	-1	-0.15
CN1C(=O)Cc2cc(S(=O)(=O)N3CCN(c4ccc(Cl)cc4)CC3)ccc21	1	-1	15*	-6	1	/
O=C1NC2(CCC3(CC2)OCCO3)NN1c1ccccc1	2	-7	0	120*	7	-0.76
COc1cc2ccccc2cc1C(=O)NNC(=O)c1ccccc1O	-5	129*	5	95*	-129	/
COCCSc1nnc(NC(=O)C2CC(=O)N(c3ccc(C)cc3)C2)s1 (stereo not given)	-1	-20	3	99*	20	0.32
CCCC1C(c2ccco2)NC(c2ccco2)CC1(C)O (stereo not given)	-2	-19	5	89*	19	0.9
C[C@H]1CN(S(=O)(=O)c2c(F)cccc2F)CCN1S(=O)(=O)c1ccc2c(c1)OCCO2	-1	-6	2	/	-4	/
O=C(N/N=C/c1ccc[nH]1)c1sc2ccccc2c1Cl	-5	75*	-10	4	-75	0.24
CCOC(=O)N/N=C/c1ccc(OCCSc2ccc(Cl)cc2)c(OCC)c1	-2	74*	-2	?	-74	-0.07
CC(C)CN(C(=O)CN(C)C(=O)Cc1c(F)cccc1Cl)c1c(N)n(CC(C)C)c(=O)[nH]c1=O	/	/	12	/	/	/
O=C(Nc1ccc(NC(=O)C2CCCCC2)nc1)c1cccc(F)c1	1	26	3	12	-26	/
Cc1ccc(S(=O)(=O)n2cc(CO)c3ccccc32)cc1	/	3	-5	/	-3	/
O=[N+]([O-])c1ccc2nc(-c3ccccc3)n(OCc3ccc(Cl)cc3)c2c1	-4	78*	-3	32	-78	-0.41
COc1ccc(-c2csc(Nc3ccc(C)cn3)n2)cc1OC	1	77*	-3	13	-77	-0.58
O=C(CCn1cnc(-c2ccccc2)c1-c1ccccc1)N/N=C/c1ccccc1O	-6	17	11	13	-17	0.06
CC(C)C(c1nnnn1C1CCCC1)N1CCOCC1 (stereo not given)	1	-18	2	1	18	3*
CC(C)(C)c1ccc(C(=O)NC2CCS(=O)(=O)C2)cc1 (stereo not given)	-2	-3	3	-2	3	/
c1ccc(Cc2noc(CN3CCN(CCOc4ccccc4)CC3)n2)cc1	-2	-21	-1	1	21	0.29
O=C(CSc1ncn[nH]1)NCc1ccccc1	0	-5	-1	-7	5	5.4*
Oc1ccc(-c2csc(Nc3ccccn3)n2)c(O)c1	-5	52	2	1	-52	/
CC(C)n1[nH]c2ccccc2c1=O	/	/	-3	/	/	/
Cn1ncc2c(Nc3ccc(Br)cc3)nc(Nc3ccc(Br)cc3)nc21	-5	68	0	9	-68	-1.1
Cn1c(=O)c(Nc2ccc(Cl)cc2)c2c3c(cccc31)C(=O)c1ccccc1-2	-5	/	/	46	/	15*
COc1ccc(NS(=O)(=O)NC(=O)c2c[nH]c3ccccc23)cc1	-3	-32	2	0	32	/
SMILES	MIN6 prolif	SR-BI HDL uptake	m5-HT2A agonist	Calb FLC	SR-BI DiI-HDL act	Insulin prom up
COc1cccc(CN(C)CCCn2cnc(C(=O)Nc3ccc(C)c(C)c3)n2)c1	/	-9	-6	/	9	/
O=Nc1c(O)n(Cc2ccc(Cl)cc2)c2ccccc12	-3	23	2	42	-23	3*
CCCC(C(=O)NC1CCCC1)N(C(=O)c1snc(C(N)=O)c1N)c1ccc(F)cc1 (stereo not given)	-2	1	-5	-7	-1	/
COc1cc(-c2nnc(-c3ccccc3)o2)cc(OC)c1OC	0	/	0	13	/	/
CC(=O)C1=C(O)C(=O)N(Cc2ccccc2)C1c1ccc(Cl)cc1 (stereo not given)	-1	5	2	-4	-5	/
COc1cc(NC(=S)N2CCN(S(=O)(=O)c3ccccc3)CC2)cc(OC)c1	-5	22	5	122*	-22	/
C[C@H](c1ccccc1)N1C[C@H](COCc2ccccc2)Oc2cc(N3CCC[C@H]3C(N)=O)ccc2S1(=O)=O	/	/	-6	/	/	/
